This note sets out measurements from ChEMBL document CHEMBL1123267, “Synthesis and radioprotective activity of new cysteamine and cystamine derivatives” (J Med Chem, 1986).

For data set [1], the system named is Mus musculus. The data set can be described thus: Radioprotective effects in mice when administered i.p. at 50% LD50, 15 min prior to whole body radiation. Format: functional. An outline of the steps: (§1)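 Mice in groups of 20 were given the compound i.p., dissolved in distilled water. Whole-body irradiation was from a 60Co γ source at 0.65 Gy/min. First dose was the control LD100/30 days (9 Gy males, 9.5 Gy females) or that dose + 2 Gy, then a dose series. Irradiation LD50/30-day was found by the Karber method. DRF = treated LD50/30 ÷ solvent-control LD50/30.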

The test system of data set [2] is Mus musculus. The data set can be described thus: Radioprotective effects in mice when administered i.p. at 50% LD50, 2 hr prior to whole body radiation. Format: functional. The procedure, abridged: as §1
Data set [3] can be described thus: Lethal dose in mice (LD50). Format: toxicity, organism-based. The note with it: mouse, in vivo. The procedure, abridged: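 Compounds were dissolved in distilled water and the dose range was set in a preliminary study. Five groups of 10 mice then received different doses within that range. LD50 was derived by Probit analysis.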
For data set [4], the system named is Mus musculus. The data set is described as follows: Radioprotective effects in mice when administered i.p. at 12.5% LD50, 15 min prior to whole body radiation. Format: functional. The procedure, abridged:
as §1

In data set [5] the test system is Mus musculus. The data set can be described thus: Compound was tested for radioprotective activity when injected intraperitoneally with a dose equal to one-eighth of its LD50, 15 min before whole-body irradiation. Format: functional. An outline of the steps:
as §1

SMILES strings stand for the structures. Where only a bound is given, the exact number is not on record here.

A word on the LD50: it is the dose expected to kill half of the subjects tested. The low end stands for greater toxicity, the high end for lower toxicity. Consider `CC(=O)NCCSC(=O)CN.O=C(O)C(F)(F)F`, for which the figures for the DRF in data set [1], in data set [2] and in data set [4] were 1.2, 1 and 1, respectively. This compound also showed an LD50 in data set [3] of 1000 mg/kg.
Turning to `Br.Br.C[C@H](N)C(=O)NCCSSCCNC(=O)[C@@H](C)N`, the DRF in data set [1], in data set [2] and in data set [4] was 1 throughout. Moreover, the LD50 in data set [3] stood at 800 mg/kg.
As for `Br.CC(=O)SCCNC(=O)CN`, the DRF in data set [1] was found to be 1.4; in data set [2] it was 1; in data set [4], 1. This compound also yielded an LD50 in data set [3] of 1500 mg/kg.
For `CC(=O)SCCNC(=O)CN.O=C(O)C(F)(F)F`, the results for the DRF in data set [1], in data set [2] and in data set [4] were 1.4, 1 and 1, respectively. In addition, the median lethal dose (LD50) in data set [3] turned out to be 1500 mg/kg.
On to `Br.Br.NCC(=O)NCCSSCCNC(=O)CN`, for which the results for the DRF in data set [1], in data set [2] and in data set [4] were 1.4, 1 and 1, respectively. In data set [3], the LD50 stood at 1500 mg/kg.
For `Br.Br.NCCC(=O)NCCSSCCNC(=O)CCN`, the DRF in data set [1], in data set [2] and in data set [4] was 1 in each case. Further, the LD50 in data set [3] amounted to 350 mg/kg.
For `Br.CC(=O)SCCNC(=O)[C@H](C)N`, the DRF in data set [1] was found to be 1.4; in data set [2], 1.2; in data set [4], 1. Besides, the LD50 in data set [3] amounted to 1500 mg/kg.
As to `NCC(=O)NCCSC(=O)C(Cl)(Cl)Cl.O=C(O)C(F)(F)F`, the DRF in data set [1] turned out to be 1.05; in data set [2], 1; in data set [5], 1. Besides, the LD50 in data set [3] came to 700 mg/kg.
Take `Br.CC(=O)SCCNC(=O)CCN`: the DRF in data set [1], in data set [2] and in data set [4] was 1 each time. Further, the LD50 in data set [3] is 400 mg/kg.
On to `CC(=O)SCCN.Cl`, for which the DRF in data set [1] stood at 1.05; in data set [2], 1.05; in data set [4], 1. Further, in data set [3], the LD50 is 500 mg/kg.
Take `Br.CC(=O)NCCSC(=O)CN`: the DRF is given as 1.1 in data set [1], 1 in data set [2] and 1 in data set [4]. Further, in data set [3], the LD50 came out at 600 mg/kg.
Take `Br.CCC(=O)SCCNC(=O)CN`: the values for the DRF in data set [1], in data set [2] and in data set [4] were 1.2, 1 and 1, respectively. This compound also returned an LD50 in data set [3] of 1500 mg/kg.
With `Br.CC(C)(C)C(=O)SCCNC(=O)CN`, the results for the DRF in data set [1], in data set [2] and in data set [4] were 1.05, 1 and 1, respectively. Besides, the LD50 in data set [3] is 1200 mg/kg.
As to `NCC(=O)NCCSC(=O)CCl.O=C(O)C(F)(F)F`, the DRF in data set [1], in data set [2] and in data set [4] was 1 throughout. In data set [3], the LD50 was 550 mg/kg.
Regarding `Br.Br.NCCCC(=O)NCCSSCCNC(=O)CCCN`, the DRF in data set [1], in data set [2] and in data set [4] was 1 in each case. The LD50 in data set [3] amounted to 300 mg/kg.
Take `NCC(=O)NCCSC(=O)C(Cl)Cl.O=C(O)C(F)(F)F`: the figures for the DRF in data set [1], in data set [2] and in data set [4] were 1.1, 1 and 1, respectively. This compound also returned an LD50 in data set [3] of 800 mg/kg.
In the case of `Br.CC(=O)SCCNC(=O)CCCN`, the results for the DRF in data set [1] and in data set [4] were 1.1 and 1, respectively. For the same compound, the LD50 in data set [3] amounted to 800 mg/kg.
`NCC(=O)NCCSSCCNC(=O)CN.O=C(O)C(F)(F)F.O=C(O)C(F)(F)F`: the DRF came out at 1.55 in data set [1], 1.1 in data set [2] and 1.2 in data set [4]. For the same compound, the 50% lethal dose (LD50) in data set [3] came to 1500 mg/kg.
In the same order, the values of `C[C@H](N)C(=O)NCCSSCCNC(=O)[C@@H](C)N.O=C(O)C(F)(F)F.O=C(O)C(F)(F)F` are 1.4, 1.1, 1 and 1200 mg/kg.
In the same order, the values of `CC(=O)SCCNC(=O)[C@H](C)N.O=C(O)C(F)(F)F` are 1.4, 1, 1 and 1250 mg/kg.
With `NCCCNCCSP(=O)(O)O` [AMIFOSTINE], the DRF in data set [1] is on record as 2.7; in data set [2], over 1.3; in data set [4], 1.5. For the same compound, the LD50 in data set [3] was determined as 950 mg/kg.
